Columns and labels:
Mus musculus [1] = test: Anesthetic activity in ICR mouse assessed as onset time for loss of righting reflex at 200 mg equiv/kg parent drug administered via oral gavage; type: functional
Summary of the method: (§1)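 Male and female ICR mice (20 ± 2 g), fasted overnight, dosed by gavage in 10% DMSO, 20% Solutol HS-15, 70% saline (n = 10/group for diastereoisomeric mixtures, n = 6/group for single diastereoisomers). Mice were placed on their backs until righting stopped. Read-outs were onset of LORR, anesthetic duration, percent with LORR and percent mortality per group.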

Mus musculus [2] = test: Anesthetic activity in ICR mouse assessed as anesthetic duration time at 200 mg equiv/kg parent drug administered via oral gavage; type: functional; summary of the method: as §1
Mus musculus [3] = test: Anesthetic activity in ICR mouse assessed as loss of righting reflex at 200 mg equiv/kg parent drug administered via oral gavage relative to control; type: functional; summary of the method: as §1
[4] = Toxicity in ICR mouse assessed as death at 200 mg equiv/kg parent drug administered via oral gavage relative to control; conditions: in vivo; summary of the method: as §1
Mus musculus [5] = test: Sleep promoting activity in po dosed ICR mouse assessed as increase in pentobarbital induced sleep time administered 5 mins before pentobarbital injection; type: functional, organism-based
Summary of the method: (§2)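 Fasted male and female ICR mice (n=10/group) received vehicle or 55, 65 or 75 mg/kg orally in 10% DMSO, 20% Solutol HS-15 (30%, w/v), 70% saline, 5 min before pentobarbital 40 mg/kg i.p. Sleep duration ran from falling asleep to recovery of the righting reflex. Data are mean ± SEM versus vehicle.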

Mus musculus [6] = test: Sleep promoting activity in ICR mouse assessed as pentobarbital induced sleep time at 65 mg/kg, po administered 5 mins before pentobarbital injection (reference value: 33 +/- 20 min); type: functional; summary of the method: as §2
Mus musculus [7] = test: Sleep promoting activity in ICR mouse assessed as pentobarbital induced sleep time at 75 mg/kg, po administered 5 mins before pentobarbital injection (reference value: 33 +/- 20 min); type: functional; summary of the method: as §2
[8] = Half life in Beagle dog at 2 mg/kg, iv administered as single bolus dose by LC-MS/MS analysis; type: ADME, organism-based, Canis lupus familiaris; conditions: in vivo
Summary of the method: (§3)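 Beagle dogs (n=3/group) received a single i.v. bolus of parent drug, then after a one-week washout received the prodrug i.g. in 5% DMSO, 5% Solutol HS-15 (30%, w/v), 90% saline. Heparinized blood was taken to 24 h, and plasma was obtained at 2–8 °C and stored at -80 °C. Parent drug was measured by LC-MS/MS and analysed non-compartmentally. Oral bioavailability was oral versus i.v. exposure to the active compound.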

[9] = Cmax in Beagle dog at 2 mg/kg, iv administered as single bolus dose by LC-MS/MS analysis; type: ADME, organism-based, Canis lupus familiaris; parameters: dose 2 mg/kg, route intravenous; conditions: in vivo; summary of the method: as §3
[10] = AUC (0 to t) in Beagle dog at 2 mg/kg, iv administered as single bolus dose by LC-MS/MS analysis; type: ADME, organism-based, Canis lupus familiaris; conditions: in vivo
[11] = Half life in Beagle dog at 3 mg/kg, iv administered as single bolus dose by LC-MS/MS analysis; conditions: in vivo
[12] = Half life in Beagle dog at 6.9 mg/kg, po by LC-MS/MS analysis; conditions: in vivo
in vivo [13] = conditions: Beagle, dog, iv, 3 mg/kg
in vivo [14] = conditions: Beagle, dog, po, 6.9 mg/kg
in vivo [15] = conditions: Beagle, dog, iv, 3 mg/kg; remark: listed apart in the source
in vivo [16] = conditions: Beagle, dog, po, 6.9 mg/kg; remark: listed apart in the source
in vivo [17] = conditions: Beagle, dog, po, 6.9 mg/kg; remark: listed apart in the source
[18] = Half life in Beagle dog at 10 mg/kg, po by LC-MS/MS analysis; type: ADME, organism-based, Canis lupus familiaris; conditions: in vivo; summary of the method: as §3
[19] = Cmax in Beagle dog at 10 mg/kg, po by LC-MS/MS analysis; type: ADME, organism-based, Canis lupus familiaris; parameters: dose 10 mg/kg, route oral; conditions: in vivo; summary of the method: as §3
[20] = AUC (0 to t) in Beagle dog at 10 mg/kg, po by LC-MS/MS analysis; type: ADME, organism-based, Canis lupus familiaris; conditions: in vivo
[21] = Oral bioavailability in Beagle dog at 10 mg/kg by LC-MS/MS analysis; type: ADME, organism-based, Canis lupus familiaris; conditions: in vivo; summary of the method: as §3
[22] = Half life in Beagle dog at 1 mg/kg, iv administered as single bolus dose by LC-MS/MS analysis; type: ADME, organism-based, Canis lupus familiaris; conditions: in vivo; summary of the method: as §3
[23] = AUC (0 to t) in Beagle dog at 1 mg/kg, iv administered as single bolus dose by LC-MS/MS analysis; type: ADME, organism-based, Canis lupus familiaris; conditions: in vivo
[24] = Cmax in Beagle dog at 1 mg/kg, iv administered as single bolus dose by LC-MS/MS analysis; type: ADME, organism-based, Canis lupus familiaris; parameters: dose 1 mg/kg, route intravenous; conditions: in vivo; summary of the method: as §3
[25] = Half life in Beagle dog at 0.2 mg/kg, iv administered as single bolus dose by LC-MS/MS analysis; type: ADME, organism-based, Canis lupus familiaris; conditions: in vivo
Summary of the method: (§4)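 Beagle dogs (n=3/group) received the parent drug as an intravenous bolus. Heparinized blood was drawn pre-dose and at 2, 5, 10, 20 and 30 min and 1, 2, 4, 6, 8, 10, 12 and 24 h. Plasma was separated by centrifugation at 2–8 °C and stored at -80 °C. Parent drug was measured by LC-MS/MS, and parameters were derived by non-compartmental analysis.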

[26] = AUC (0 to t) in Beagle dog at 0.2 mg/kg, iv administered as single bolus dose by LC-MS/MS analysis; type: ADME, organism-based, Canis lupus familiaris; conditions: in vivo
[27] = Cmax in Beagle dog at 0.2 mg/kg, iv administered as single bolus dose by LC-MS/MS analysis; type: ADME, organism-based, Canis lupus familiaris; parameters: dose 0.2 mg/kg, route intravenous; conditions: in vivo; summary of the method: as §4
Mus musculus [28] = test: Anesthetic activity in ICR mouse assessed as onset time for loss of righting reflex at 100 mg equiv/kg parent drug administered via oral gavage; type: functional; summary of the method: as §1
Mus musculus [29] = test: Anesthetic activity in ICR mouse assessed as anesthetic duration time at 100 mg equiv/kg parent drug administered via oral gavage; type: functional; summary of the method: as §1
Mus musculus [30] = test: Anesthetic activity in ICR mouse assessed as loss of righting reflex at 100 mg equiv/kg parent drug administered via oral gavage relative to control; type: functional; summary of the method: as §1
[31] = Toxicity in ICR mouse assessed as death at 100 mg equiv/kg parent drug administered via oral gavage relative to control; conditions: in vivo; summary of the method: as §1

Structure (SMILES) | Time (Mus musculus [1]) | Time (Mus musculus [2]) | Activity (Mus musculus [3]) | mortality [4] | also measured
CCOC(=O)[C@H](C)NP(=O)(CN1CCOCC1)Oc1c(C(C)C)cccc1C(C)C (stereo partly specified) | 7.65 min | 16.18 min | 60% | 10% | –
CCOC(=O)[C@H](C)N[P@](=O)(COC)Oc1c(C(C)C)cccc1C(C)C | 4.38 min | 40.1 min | 100% | 0% | Activity (Mus musculus [5]): Dose-dependent effect; Time (Mus musculus [6]): 69 min; Time (Mus musculus [7]): 82 min
CCOC(=O)[C@H](C)NP(=O)(CO)Oc1c(C(C)C)cccc1C(C)C (stereo partly specified) | 6.91 min | 19.19 min | 40% | 10% | –
CCOC(=O)[C@H](C)NP(=O)(COC)Oc1c(C(C)C)cccc1C(C)C (stereo partly specified) | 4.5 min | 60.31 min | 100% | 10% | –
CCc1c2c(nc3ccc(O)cc13)-c1cc3c(c(=O)n1C2)COC(=O)[C@]3(O)CC [7-ETHYL-10-HYDROXYCAMPTOTHECIN] | – | – | – | – | half-life [8]: 160 min; Cmax [9]: 983 ng/mL; AUC(0-t) [10]: 410 ng·h/mL
CC(C)c1cccc(C(C)C)c1O [PROPOFOL] | – | – | – | – | half-life [11]: 12 min; half-life [12]: 38.4 min; Cmax (in vivo [13]): 2050 ng/mL; Cmax (in vivo [14]): 97 ng/mL; AUC(0-t) (in vivo [15]): 616 ng·h/mL; AUC(0-t) (in vivo [16]): 102 ng·h/mL; bioavailability (in vivo [17]): 7.3%
CCOC(=O)CNP(=O)(COC)Oc1c(C(C)C)cccc1C(C)C (stereo unspecified) | 14.37 min | 32.48 min | 70% | 0% | –
C=CCN1CC[C@]23c4c5ccc(O)c4O[C@H]2C(=O)CC[C@@]3(O)[C@H]1C5 [NALOXONE] | – | – | – | – | half-life [18]: 539 min; Cmax [19]: 43 ng/mL; AUC(0-t) [20]: 117 ng·h/mL; bioavailability [21]: 9.6%; half-life [22]: 22.8 min; AUC(0-t) [23]: 122 ng·h/mL; Cmax [24]: 196 ng/mL
COCP(=O)(N[C@@H](C)C(=O)OCC(C)C)Oc1c(C(C)C)cccc1C(C)C (stereo partly specified) | 8.36 min | 24.47 min | 100% | 10% | –
CCOC(=O)[C@@H](C)NP(=O)(COC)Oc1c(C(C)C)cccc1C(C)C (stereo partly specified) | 9.48 min | 44.8 min | 100% | 10% | –
C[C@]12CC[C@@H]3c4ccc(O)cc4CC[C@H]3[C@@H]1CC[C@@H]2O [ESTRADIOL] | – | – | – | – | half-life [25]: 16.2 min; AUC(0-t) [26]: 28 ng·h/mL; Cmax [27]: 76 ng/mL
COCP(=O)(N[C@@H](C)C(=O)OCc1ccccc1)Oc1c(C(C)C)cccc1C(C)C (stereo partly specified) | 9.34 min | 94.61 min | 50% | 10% | –
CCOC(=O)[C@H](C)NP(=O)(COC)Oc1c(C(C)C)cccc1[C@H](C)C1CC1 (stereo partly specified) | – | – | – | – | Time (Mus musculus [28]): 4.49 min; Time (Mus musculus [29]): 74.44 min; Activity (Mus musculus [30]): 100%; mortality [31]: 50%
CCOC(=O)C(C)(C)NP(=O)(COC)Oc1c(C(C)C)cccc1C(C)C (stereo unspecified) | 6.74 min | 115.9 min | 100% | 20% | –
CC(C)c1cccc([C@H](C)C2CC2)c1O [CIPEPOFOL] | – | – | – | – | half-life [8]: 12 min; half-life [18]: 26.4 min; Cmax [9]: 1610 ng/mL; Cmax [19]: 233 ng/mL; AUC(0-t) [10]: 417 ng·h/mL; AUC(0-t) [20]: 162 ng·h/mL; bioavailability [21]: 7.7%
CCOC(=O)[C@H](C)N[P@@](=O)(COC)Oc1c(C(C)C)cccc1[C@H](C)C1CC1 | – | – | – | – | Time (Mus musculus [28]): 4.35 min; Time (Mus musculus [29]): 85.23 min; Activity (Mus musculus [30]): 100%; mortality [31]: 17%
CCOC(=O)[C@H](C)N[P@](=O)(COC)Oc1c(C(C)C)cccc1[C@H](C)C1CC1 | – | – | – | – | Time (Mus musculus [28]): 3.98 min; Time (Mus musculus [29]): 107.68 min; Activity (Mus musculus [30]): 100%; mortality [31]: 0%
COCP(=O)(N[C@@H](C)C(=O)OC(C)C)Oc1c(C(C)C)cccc1C(C)C (stereo partly specified) | 12.7 min | 59.38 min | 40% | 0% | –
CCOC(=O)[C@H](C)N[P@@](=O)(COC)Oc1c(C(C)C)cccc1C(C)C | 9.68 min | 47.24 min | 33% | 0% | –

Reference: ChEMBL document CHEMBL4017539, “Oral Delivery of Propofol with Methoxymethylphosphonic Acid as the Delivery Vehicle” (J Med Chem, 2017)
